Test results published in ChEMBL document CHEMBL4513216, “Probing the Open Global Health Chemical Diversity Library for Multistage-Active Starting Points for Next-Generation Antimalarials” (ACS Infect Dis, 2020).

experiment: Toxicity liver stage against HepG2, at 10uM; type: cell-based; design: test concentration 10 uM, cell line HepG2-A16-CD81EGFP; settings: human, HepG2-A16-CD81EGFP cells; read-out: INHIBITION
Method in brief: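 Uninfected HepG2-A16-CD81EGFP cells, 3 × 10^3 per well, 1536-well, plated on prespotted compound at 10 μM final, parasite-free screening media added to match infected plates; puromycin 10 μM positive, DMSO 0.5% negative; run in parallel with 48 h PbLuc assay at 37 °C, 5% CO2; viability by CellTiter-Glo luminescence, normalized to controls.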

In order of falling cytotoxicity at 10 µM:
1. CN1CCCC2(CCN(S(=O)(=O)c3c(Cl)nc4sccn34)C2)C1=O (stereo unspecified)  12.4%
2. COc1ccc(CN2CCc3c(CNC(=O)CC#N)nn(C)c3C2)cc1  9.67%
3. O=S(=O)(c1c(Cl)nc2sccn12)N1CCCC2(CCNC2)C1 (stereo unspecified)  8.64%
4. Cc1nc(C(=O)N2CCCC(c3cccc(-n4ccnc4)n3)C2)co1 (stereo unspecified)  8.31%
5. O=C(C1CN(CC2CCOCC2)CC12CCOCC2)N1CCCC1 (stereo unspecified)  6.65%
6. CN(C)C(=O)CN1C[C@H]2CC[C@@H](C1)N(Cc1c(F)cccc1Cl)C2  5.48%
7. CN(C)C[C@H]1OC[C@@H]2CCN(C(=O)c3ccc[nH]3)C[C@@H]21  5.41%
8. CN1CCn2c(-c3ccccc3)cnc2C12CCN(CC1CC1)CC2  5.35%
9. Nc1ccc(C(=O)N2CCC(Oc3cccc(C(F)(F)F)c3)CC2)cn1  5.3%
10. CCN(CC1=CCN(C)CC1)C(=O)CCOC  5.09%
11. CC(=O)N1CCC2(CC1)CNc1c(F)cccc12  4.79%
12. CNCC(=O)N1CC(c2cc(Nc3ncccn3)nc(C)n2)C1  4.19%
13. COCCC1CCCCN1C(=O)c1coc(COc2ccccc2F)n1 (stereo unspecified)  3.97%
14. O=C1CCC2(CCC(NCc3ccsc3)CC2)N1Cc1ccccc1 (stereo unspecified)  3.79%
15. COc1nc2c(cc1C(=O)NCCCc1csc(N)n1)CCC2  3.63%
16. COc1ccc(C[C@H]2CN(C3CCOCC3)CC[C@@H]2OCC2CC2)cc1  2.38%
17. CCc1nc(C2CCCN2C(=O)c2cnns2)no1 (stereo unspecified)  1.04%
18. CC(=O)NC(C)(C)C(=O)Nc1ncc(Cc2ccc(C)c(F)c2)s1  0.987%
19. O=C(CCNc1ncccn1)NCCc1ccn(-c2ccccc2)n1  0.914%
20. Cc1[nH]c2cc(C3CCN(C(=O)c4ccccn4)CC3)nn2c(=O)c1C  0.636%
21. c1cc(CN2Cc3nnn(CC4CC4)c3C(COCC3CC3)C2)co1 (stereo unspecified)  -0.336%
22. CN(C)Cc1ccnc(C2CCCN2Cc2cc[nH]n2)n1 (stereo unspecified)  -0.902%
23. CC(C)CC(=O)N(C)CC(=O)Nc1ccc(Br)cn1  -1.43%
24. Cc1ccc(N2CCCC(NCc3cccc4c3OCCO4)C2)nn1 (stereo unspecified)  -1.69%
25. Cc1nc(CN2CCCN(Cc3nccn3C(C)C)CC2)no1  -1.91%
26. COc1cccc(-n2c(C)cc(C(=O)NC(C)(C)C(N)=O)c2C)c1  -2%
27. CC(C)c1nnc(NCc2cc3n(n2)CCNC3)s1  -2.11%
28. COc1cc(C(=O)Nc2nc(C)no2)ccc1OC1CCCC1  -2.12%
29. CCOC1COC2(CCN(Cc3cccc(C#N)c3)CC2)C1 (stereo unspecified)  -2.66%
30. c1cc(CN2CCC(c3nnc4n3CCCCC4)CC2)c2c(c1)OCO2  -3.14%
31. CN(Cc1nc(CC2CC2)no1)CC1COc2ccccc2O1 (stereo unspecified)  -3.89%
32. O=C(NC1CCN(Cc2cccc3c2OCCO3)CC1)c1cccs1  -4.71%
33. COc1ccc(C(C(=O)O)N2CCN(C3CCCCC3)CC2)cc1OC (stereo unspecified)  -4.89%
34. CNc1nc(CNC(=O)Nc2cccc(-c3nnco3)c2)cs1  -5.26%
35. Cc1cnn(CC2CN(CC(=O)Nc3nccs3)CCO2)c1 (stereo unspecified)  -7.51%
36. CC(C)CCC(=O)N(C)CC(=O)Nc1ccc(Br)cn1  -8.39%
37. O=C(NCCOCC(F)(F)F)c1ccc(-c2ccco2)[nH]c1=O  -8.5%
38. CN(Cc1ccco1)C(=O)[C@H]1CSCN1C(=O)OC(C)(C)C  -8.97%
39. COCC1CN(Cc2ccc(C)o2)Cc2cn(C)nc21 (stereo unspecified)  -9.2%
40. Cc1cc(C)n(C2CCCN(C(=O)C3=NN(C)C(=O)CC3)C2)n1 (stereo unspecified)  -9.21%
41. Cc1nc(C2CCCN(C(=O)CCn3ccccc3=O)C2)no1 (stereo unspecified)  -9.35%
42. CNc1cc(N2CCCC2CNCc2csc(C)n2)ncn1 (stereo unspecified)  -9.71%
43. O=C(CN1CC(c2nc(C3CC3)no2)C1)N1CCOCC1  -9.76%
44. CCc1nc(C)sc1CN1CC[C@@](O)(C2CC2)[C@H](C)C1  -10.3%
45. O=C(Cc1ccc(F)cc1)N1CCN(CC(O)c2ccccc2)CC1 (stereo unspecified)  -11.2%
46. Cc1nc2cc(C(=O)N3C[C@@H](C(=O)O)[C@H](C4CC4)C3)ccc2[nH]1  -12.1%
47. COc1c(C)cnc(CN2CCOC(Cn3cc(C)cn3)C2)c1C (stereo unspecified)  -14.7%
48. CC(C)Oc1ccc(CNC(=O)NCc2ccncc2)cc1F  -18.3%
49. CC(=O)NCCNC(=O)CN1CCCC(Cn2cncn2)C1 (stereo unspecified)  -18.9%
50. Brc1ccccc1-c1nnc(CNCCn2cccn2)o1  -24.5%
51. O=C(NC1CC1)[C@@H]1C[C@@H]2CCN(Cc3ccccc3)C[C@H]2O1  -68%
52. O=C(c1ccncc1F)N1CCc2onc(COc3cccnc3)c2C1  -70.6%
53. COCCN1CCOCC12CCN(C(=O)c1cccnc1)CC2  -73.1%
54. COCC1CN(Cc2ccncc2)Cc2nn(CC3CC3)cc21 (stereo unspecified)  -73.7%
55. Cc1noc([C@@H]2C[C@H]3OCC[C@H]3N(CC3CCCC3)C2)n1  -77.5%
56. Cc1nc(C2CCNCC2)cc(N2CCCC(C(=O)NCCCO)C2)n1 (stereo unspecified)  -124%
